Experimental data as given in ChEMBL document CHEMBL1151976, “Bioactive sulfated sesterterpene alkaloids and sesterterpene sulfates from the marine sponge Fasciospongia sp” (J Nat Prod, 2009).
pIC50: −log10 of the molar value. Calls of active or inactive are those of the source. The calls are words filed in the database; no cut-off is given here.

These molecules were tested on Streptomyces (assay: Antimicrobial activity against Streptomyces 85E assessed as inhibition of hyphae formation at 10 ug/disk after 30 hrs). Settings: read-out: IZ.
Format: functional
Procedure, shortened: (§1)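 Streptomyces 85E mycelial fragments spread as a lawn on minimal medium ISP 4 agar. Compounds in MeOH loaded onto 7 mm filter disks, air-dried, placed on plates, incubated 30 °C for 30 h. Read-out: clear or bald (hyphae-free) zone diameter around the disk; >9 mm counted active. Surfactin positive control, MeOH negative control; run in duplicate.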

Row | Structure (SMILES) | zone of inhibition at 10 µg/disc [mm]
1 | C[C@H]1CC[C@H]2C(=CCCC2(C)C)[C@@]1(C)CCC(CCCC1=CC(=O)OC1O)COS(=O)(=O)O (stereo partly specified) | 13
2 | C[C@H]1CC[C@H]2C(=CCCC2(C)C)[C@@]1(C)CCC(CCCC1=CC(=O)N(CCc2c[nH]cn2)C1=O)COS(=O)(=O)O (stereo partly specified) [19-OXOFASCIOSPONGINE A] | 20
3 | C[C@H]1CC[C@H]2C(=CCCC2(C)C)[C@@]1(C)CCC(CCCC1=CCN(CCc2c[nH]cn2)C1=O)COS(=O)(=O)O (stereo partly specified) [FASCIOSPONGINE A] | 16

What follows are molecules tested on Streptomyces (assay: Antimicrobial activity against Streptomyces 85E assessed as inhibition of hyphae formation at 5 ug/disk after 30 hrs). Settings: not given.
Format: functional
Procedure, shortened: as §1

Row | Structure (SMILES) | inhibition zone (IZ)
4 | C[C@H]1CC[C@H]2C(=CCCC2(C)C)[C@@]1(C)CCC(CCCC1=CC(=O)OC1O)COS(=O)(=O)O (stereo partly specified) | inactive

Same assay, conditions: read-out: IZ

Row | Structure (SMILES) | zone of inhibition at 5 µg/disc [mm]
5 | C[C@H]1CC[C@H]2C(=CCCC2(C)C)[C@@]1(C)CCC(CCCC1=CC(=O)N(CCc2c[nH]cn2)C1=O)COS(=O)(=O)O (stereo partly specified) [19-OXOFASCIOSPONGINE A] | 16
6 | C[C@H]1CC[C@H]2C(=CCCC2(C)C)[C@@]1(C)CCC(CCCC1=CCN(CCc2c[nH]cn2)C1=O)COS(=O)(=O)O (stereo partly specified) [FASCIOSPONGINE A] | 14

Each molecule was assayed on LNCaP (assay: Cytotoxicity against human LNCAP cells after 72 hrs by SRB assay). Settings: not given.
Format: functional, cell-based
Procedure, shortened: (§2)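 Cells seeded at 10^6 cells/mL in 96-well plates. Six serial dilutions of sample in 10% DMSO added in triplicate. Incubated 72 h at 37 °C; viability measured by sulforhodamine B staining. IC50 is the concentration giving 50% growth inhibition relative to 0.5% DMSO-treated control, averaged over two independent experiments.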

Row | Structure (SMILES) | pIC50
7 | C[C@H]1CC[C@H]2C(=CCCC2(C)C)[C@@]1(C)CCC(CCCC1=CC(=O)N(CCc2c[nH]cn2)C1=O)COS(=O)(=O)O (stereo partly specified) [19-OXOFASCIOSPONGINE A] | 4.66

What follows are molecules tested on Streptomyces (assay: Antimicrobial activity against Streptomyces 85E assessed as inhibition of hyphae formation at 20 ug/disk after 30 hrs). Settings: read-out: IZ.
Format: functional
Procedure, shortened: as §1

Row | Structure (SMILES) | zone of inhibition at 20 µg/disc [mm]
8 | C[C@H]1CC[C@H]2C(=CCCC2(C)C)[C@@]1(C)CCC(CCCC1=CC(=O)OC1O)COS(=O)(=O)O (stereo partly specified) | 19
9 | C[C@H]1CC[C@H]2C(=CCCC2(C)C)[C@@]1(C)CCC(CCCC1=CC(=O)N(CCc2c[nH]cn2)C1=O)COS(=O)(=O)O (stereo partly specified) [19-OXOFASCIOSPONGINE A] | 25
10 | C[C@H]1CC[C@H]2C(=CCCC2(C)C)[C@@]1(C)CCC(CCCC1=CCN(CCc2c[nH]cn2)C1=O)COS(=O)(=O)O (stereo partly specified) [FASCIOSPONGINE A] | 18

What follows are molecules tested on MCF7 (assay: Cytotoxicity against human MCF7 cells after 72 hrs by SRB assay). Settings: MCF7, 72 h.
Format: functional, cell-based
Procedure, shortened: as §2

Row | Structure (SMILES) | pIC50
11 | C[C@H]1CC[C@H]2C(=CCCC2(C)C)[C@@]1(C)CCC(CCCC1=CC(=O)N(CCc2c[nH]cn2)C1=O)COS(=O)(=O)O (stereo partly specified) [19-OXOFASCIOSPONGINE A] | 4.87

The molecules below were run on MCF7 (assay: Cytotoxicity against human MCF7 cells at 20 ug/ml after 72 hrs by SRB assay). Settings: not given.
Format: functional, cell-based
Procedure, shortened: (§3)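 Single-concentration screen at 20 µg/mL. Cells seeded at 10^6 cells/mL in 96-well plates, sample added in 10% DMSO, incubated 72 h at 37 °C. Viability by sulforhodamine B staining, compared with a 0.5% DMSO-treated control.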

Row | Structure (SMILES) | Activity
12 | C[C@H]1CC[C@H]2C(=CCCC2(C)C)[C@@]1(C)CCC(CCCC1=CC(=O)OC1O)COS(=O)(=O)O (stereo partly specified) | Not toxic
13 | C[C@H]1CC[C@H]2C(=CCCC2(C)C)[C@@]1(C)CCC(CCCC1=CCN(CCc2c[nH]cn2)C1=O)COS(=O)(=O)O (stereo partly specified) [FASCIOSPONGINE A] | Not toxic

Each molecule was assayed on Lu1 (assay: Cytotoxicity against human Lu1 cells after 72 hrs by SRB assay). Settings: Lu1, 72 h.
Format: functional, cell-based
Procedure, shortened: as §2

Row | Structure (SMILES) | pIC50
14 | C[C@H]1CC[C@H]2C(=CCCC2(C)C)[C@@]1(C)CCC(CCCC1=CC(=O)N(CCc2c[nH]cn2)C1=O)COS(=O)(=O)O (stereo partly specified) [19-OXOFASCIOSPONGINE A] | 5.30

These molecules were tested on Streptomyces (assay: Antimicrobial activity against Streptomyces 85E assessed as inhibition of hyphae formation at 2.5 ug/disk after 30 hrs). Settings: not given.
Format: functional
Procedure, shortened: as §1

Row | Structure (SMILES) | inhibition zone (IZ)
15 | C[C@H]1CC[C@H]2C(=CCCC2(C)C)[C@@]1(C)CCC(CCCC1=CC(=O)OC1O)COS(=O)(=O)O (stereo partly specified) | inactive
16 | C[C@H]1CC[C@H]2C(=CCCC2(C)C)[C@@]1(C)CCC(CCCC1=CCN(CCc2c[nH]cn2)C1=O)COS(=O)(=O)O (stereo partly specified) [FASCIOSPONGINE A] | inactive

Same assay, conditions: read-out: IZ

Row | Structure (SMILES) | zone of inhibition at 2.5 µg/disc [mm]
17 | C[C@H]1CC[C@H]2C(=CCCC2(C)C)[C@@]1(C)CCC(CCCC1=CC(=O)N(CCc2c[nH]cn2)C1=O)COS(=O)(=O)O (stereo partly specified) [19-OXOFASCIOSPONGINE A] | 14

What follows are molecules tested on Lu1 (assay: Cytotoxicity against human Lu1 cells at 20 ug/ml after 72 hrs by SRB assay). Settings: not given.
Format: functional, cell-based
Procedure, shortened: as §3

Row | Structure (SMILES) | Activity
18 | C[C@H]1CC[C@H]2C(=CCCC2(C)C)[C@@]1(C)CCC(CCCC1=CC(=O)OC1O)COS(=O)(=O)O (stereo partly specified) | Not toxic
19 | C[C@H]1CC[C@H]2C(=CCCC2(C)C)[C@@]1(C)CCC(CCCC1=CCN(CCc2c[nH]cn2)C1=O)COS(=O)(=O)O (stereo partly specified) [FASCIOSPONGINE A] | Not toxic

Each molecule was assayed on LNCaP (assay: Cytotoxicity against human LNCAP cells at 20 ug/ml after 72 hrs by SRB assay). Settings: not given.
Format: functional, cell-based
Procedure, shortened: as §3

Row | Structure (SMILES) | Activity
20 | C[C@H]1CC[C@H]2C(=CCCC2(C)C)[C@@]1(C)CCC(CCCC1=CC(=O)OC1O)COS(=O)(=O)O (stereo partly specified) | Not toxic
21 | C[C@H]1CC[C@H]2C(=CCCC2(C)C)[C@@]1(C)CCC(CCCC1=CCN(CCc2c[nH]cn2)C1=O)COS(=O)(=O)O (stereo partly specified) [FASCIOSPONGINE A] | Not toxic
